S100A4 MyoIIA: inhibitors of S100A4-myosin IIA peptide binding, primary screen, biochemical, fluorescence polarization, TAMRA-MyoIIA peptide. Protein S100-A4 (Homo sapiens), P26447. AID 652163, 2013. 0.14% of 360,000 active. inhibition, % at 10.7 µM;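 active = mean inhibition of at least 70% across replicates, with every replicate also reaching that level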
Target sequence (P26447 whole entry, looked up): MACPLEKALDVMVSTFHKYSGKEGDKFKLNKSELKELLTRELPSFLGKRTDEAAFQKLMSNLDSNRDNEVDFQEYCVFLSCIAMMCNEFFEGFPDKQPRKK
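Assay system: human S100A4 monomer with TAMRA-labelled myosin IIA peptide / Buffer or medium: Calcium-containing HEPES buffer, pH 7.2 / Reagent: TAMRA-labelled myosin IIA heavy-chain peptide probe, 5 nM / Compound: one dose per compound / Timing: polarization read 5 min after assay mix addition, stable 5–60 min / Benchmarks: neutral control DMSO, positive control TFP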
PDI inh: inhibitors of human PDI, primary screen, biochemical, turbidity, single point, plate reader. Protein disulfide-isomerase (Homo sapiens), P07237. PDI insulin aggregation turbidity, A650, 90 min. inhibition, % at 10 µM. 0.052% of 350,000 active. AID 588391, 2011;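 active = mean inhibition across replicates of 30% or more, whatever share of single replicates reach that level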
Target sequence (P07237 whole entry, looked up): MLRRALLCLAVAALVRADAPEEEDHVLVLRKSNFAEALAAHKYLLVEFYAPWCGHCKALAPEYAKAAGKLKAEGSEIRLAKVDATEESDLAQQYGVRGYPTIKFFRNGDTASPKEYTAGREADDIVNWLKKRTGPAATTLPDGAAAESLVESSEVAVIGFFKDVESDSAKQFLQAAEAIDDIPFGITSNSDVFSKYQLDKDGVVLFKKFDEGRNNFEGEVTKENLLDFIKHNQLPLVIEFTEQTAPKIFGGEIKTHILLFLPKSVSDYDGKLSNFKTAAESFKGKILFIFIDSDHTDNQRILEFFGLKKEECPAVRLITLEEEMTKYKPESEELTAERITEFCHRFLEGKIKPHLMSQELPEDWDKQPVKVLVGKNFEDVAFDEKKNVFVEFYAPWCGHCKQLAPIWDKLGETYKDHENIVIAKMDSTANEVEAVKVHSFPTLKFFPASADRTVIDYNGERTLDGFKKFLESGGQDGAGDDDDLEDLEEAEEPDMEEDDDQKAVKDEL
ERp5 inh: inhibitors of ERp5-driven insulin aggregation, primary screen, biochemical, turbidity, absorbance 650 nm, single point; Protein disulfide-isomerase A6 (Homo sapiens), Q15084; 90 min; inhibition, % at 9.99 µM; 0.05% of 350,000 active; AID 651711, 2012;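 active = mean replicate inhibition above about 25%, with every replicate also reaching it, limit read from the data, passing the limit was not always enough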
FGF22 binding: binders of human FGF22 protein, primary screen, FGF22 synaptogenesis inhibitor project, biophysical, thermal shift, single point | Fibroblast growth factor 22 (Homo sapiens), Q9HCT0 | activity (Tm shift, normalised), % at 9.99 µM | AID 651658, 2012 | 1.5% of 340,000 active | recombinant FGF22 thermal shift, SYPRO orange fluorescence; percent of sucrose octasulfate shift, DMSO zero;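 active = mean Tm shift, scaled 0 neutral to 100 positive control, at about 1.3% or above, every replicate too, limit read from the data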
ERAP1 inh: human ERAP1 aminopeptidase inhibitors, primary screen, biochemical, single point, plate reader. recombinant ERAP1, Leu-AMC fluorescence, 60 min. inhibition, % at 10.7 µM. 0.15% of 340,000 active;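 active = mean replicate inhibition of at least 30%, or all replicates individually reaching that 30% level; inactive = mean below 30% and not every replicate reaching it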;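 note: 0% = neutral control wells and 100% = L-leucinethiol positive control wells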
* hit, by the source's call; . = no result given. This is one part of a sample in which hits are shown more often than they occur.

SMILES	S100A4 MyoIIA	PDI inh	ERp5 inh	FGF22 binding	ERAP1 inh
O=C1CC(c2ccccc2)CC(O)=C1C=Nc1ccccc1O (configuration not stated)	5.3	6.1	0.1	0.2	10.3
O=C(Nc1cccc(C(=O)NC2CCCC2)c1)c1ccccc1	0.7	-0.2	-1.1	0.1	0.4
Cc1cccc(NC(=O)c2ncn3c2C(=O)N[C@H](C)C3)c1	12.0	.	3.9	0.2	1.0
CC(C)NC(=O)COC(=O)c1ccccc1C(=O)c1ccccc1	-1.8	4.4	8.3	44.1*	-5.0
CC(=O)c1ccc(N=C2SCCCN2C(=O)C2CCCC2)cc1	-1.6	-3.2	-11.7	43.0*	-0.3
O=C(NC1CC1)C1CCN(C2CCN(C(=O)/C=C/c3cccs3)CC2)CC1	-14.0	0.5	3.4	0.4	1.2
C[C@@H]1CN([C@@H](C)CO)C(=O)c2cc(C#CC3(O)CCCC3)cnc2O[C@H]1CN(C)C(=O)Cc1cccnc1	4.8	.	27.8*	0.2	-1.8
COc1cc(-c2nc(CN3CCN(CC(C)C)C(=O)[C@@H]3C)c(C)o2)ccc1F	0.2	-6.4	-0.9	0.1	0.2
CCC(=O)N(C)C[C@@H]1Oc2ncc(C#Cc3ccncc3)cc2C(=O)N([C@@H](C)CO)C[C@@H]1C	-0.4	.	-5.7	0.1	35.8*
C[C@H](CO)N1C[C@H](C)[C@@H](CN(C)Cc2ccc(Oc3ccccc3)cc2)Oc2ccc(NC(=O)CCCN(C)C)cc2C1=O	-4.8	.	-5.3	1.2*	0.7
O=C(c1cnc(Cc2c[nH]c3ccccc23)c(I)c1)N1CCCCC1	1.8	3.3	0.8	0.1	.
O=C(Nc1ccc(Cl)c([N+](=O)[O-])c1)c1ccc2c(c1)OCCO2	7.7	-1.6	-1.9	0.0	-5.3
CC(=O)NC1=NC(=O)/C(=C/c2cc(C)n(-c3ccc(NC(C)=O)cc3)c2C)S1	-0.1	0.2	-0.4	0.0	6.7
O=C(CSc1nc(C2CCCCC2)nc2ccccc12)NCc1ccc2c(c1)OCO2	2.9	-5.0	-3.7	43.6*	2.4
COc1cc(/C=N/NC(=O)c2ccncc2)ccc1OC(=O)c1ccccc1Cl	-20.9	2.2	-3.1	43.4*	-2.0
CCn1nnc(NC(=O)c2ccc([N+](=O)[O-])o2)n1	2.1	3.1	2.1	43.5*	-2.2
C[C@H]1CCCCO[C@H](CN(C)C(=O)c2ccccc2)[C@@H](C)CN([C@@H](C)CO)C(=O)c2cc(NC(=O)NC3CCCCC3)ccc2O1	113.9*	.	-2.0	-0.7	-4.0
COc1cc(/C=C2\CCCc3c2nc2ccccc2c3C(=O)O)cc(Br)c1O	3.6	-0.6	-10.1	20.9*	4.5
CCN(CC(=O)Nc1c(F)cccc1F)C(=O)CSc1nnc(-c2ccco2)n1CC	22.6	2.6	6.3	-0.1	2.0
COc1ccc(NC(=O)N2C[C@@H]3N[C@H](C2)C3c2ccc(-c3ccncc3)cc2)cc1 (some centres not stated)	.	.	.	0.0	.
CC1CN(CCOCCSc2ccc(Cl)cc2)CC(C)O1 (configuration not stated)	-3.9	-3.0	-3.3	-0.2	-2.2
O=C(Cc1ccc(Br)cc1)OCC(=O)N1CCCCCC1	-8.3	-8.8	-2.6	43.1*	4.3
Cc1noc(C)c1NC(=O)Nc1cccc2c1O[C@H](CN(C)S(=O)(=O)c1ccc(Cl)cc1)[C@@H](C)CN([C@H](C)CO)C2=O	3.5	.	26.0*	-0.2	-1.6
Cc1ccc(CSc2nnc(-c3cccs3)n2C)cc1	.	-2.3	.	.	.
Cc1ccc(CN2C(=O)CN(S(C)(=O)=O)CC2(C)C(=O)NC(C)C)cc1 (configuration not stated)	10.2	.	-0.6	0.1	.
SMILES	S100A4 MyoIIA	PDI inh	ERp5 inh	FGF22 binding	ERAP1 inh
Cc1c(O)ccc2c(CN3CCN(CCO)CC3)cc(=O)oc12	.	53.3*	.	.	.
COc1ccc2c3c([nH]c2c1)[C@H](CO)N(C(=O)CN(C)C)CC31CCN(CC2CCCC2)CC1	-10.8	.	73.5*	0.0	1.0
O=Cc1ccc(N2CCCCC2)cc1	-7.4	-7.1	5.1	0.1	-2.4
O=C(NCC[C@H]1CC[C@@H](NC(=O)C2CC2)[C@H](CO)O1)Nc1ccc(Cl)cc1	0.3	.	-2.4	-0.2	0.3
NC(=O)c1ncn([C@@H]2O[C@H](CNCc3cccn3-c3ccncc3)[C@@H](O)[C@H]2O)n1	-1.9	-1.2	-0.7	43.1*	1.1
CCOC(=O)C1(C)CCN1C(=O)c1ccc(OC)c(F)c1 (configuration not stated)	-7.4	1.5	-4.1	0.0	0.1
O=C(Nc1cc(Cl)cc(Cl)c1)N[C@H]1CC[C@H](CCNS(=O)(=O)c2cccc(F)c2)O[C@H]1CO	1.3	.	0.5	-0.4	0.8
O=C(O)[C@@H]1CCCN1C(=O)c1ccccc1N1C(=O)[C@@H]2Cc3c([nH]c4ccccc34)C(c3cccc(Cl)c3)N2C1=O (some centres not stated)	-1.5	.	-0.2	0.2	32.7*
CCc1nc2sccc2c(=O)n1N	6.7	-3.8	3.8	43.0*	-0.7
CC(C)C(c1nnnn1CCc1ccccc1)N1CCOCC1 (configuration not stated)	.	-0.9	.	.	.
COc1ccc(NC(=O)Nc2ccc3c(c2)C(=O)N([C@@H](C)CO)C[C@@H](C)[C@@H](CN(C)C(=O)Nc2ccccc2)O3)cc1	-2.9	.	11.2	-0.1	2.7
Cc1cc(/C=N/NC(=O)c2ccsc2)c(C)n1-c1cnccn1	39.3	-7.7	-1.6	43.7*	-3.3
COc1ccc(NC(=O)CN(C)CC(=O)Nc2ccc(Cl)c(S(=O)(=O)N(C)C)c2)cc1	23.8	11.0	0.6	43.1*	-2.7
CC(C)NC(=O)Nc1ccc2c(c1)C(=O)N([C@@H](C)CO)C[C@H](C)[C@H](CN(C)C(=O)c1ccncc1)OCCCC[C@H](C)O2	96.1*	.	0.9	-0.5	4.5
O=C1CN(C(=O)/C=C/c2ccc(Cl)cc2Cl)CCN1	-2.8	-3.4	-1.0	0.2	-3.4
O=C(CN(Cc1ccco1)C(=O)CNS(=O)(=O)c1ccccc1)NC1CCCCC1	.	-0.9	.	.	.
Cc1ccc(-c2ccc([C@H]3[C@H](CO)N4C(=O)CN(C(=O)c5ccc(F)cc5)C[C@@H]34)cc2)cc1	2.0	.	2.5	1.0	3.8
On1nnc2ccc(C(F)(F)F)cc21	2.9	0.3	-6.1	43.5*	-1.5

Screening results: PubChem BioAssay, Broad Institute
